pEC50, pIC50: −log10 of the molar value.
Columns and labels:
[1] = test system: MT2; assay: Cytotoxicity against human MT2 cells assessed as concentration required to 5% inhibition of cell growth relative to control; assay type: cell-based
Method in brief: (§1)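 MT-2 cells were grown in RPMI-1640 without antibiotics and exposed to compound. CT50 and CT5 are the concentrations inhibiting cellular replication by 50% and 5% relative to untreated control; CT5 corresponds to 95% viable cells. Values are the mean of triplicate assays with SD.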

[2] = Cytotoxicity against human MT2 cells assessed as concentration required to 50% inhibition of cell growth relative to control; assay type: cell-based; conditions: read-out: Activity; method in brief: as §1
[3] = Inhibition of HIV NL4-3 recombinant histidine-tagged integrase 3'-end processing activity expressed in Escherichia coli BL21 (DE3); set-up: species or system Human immunodeficiency virus
Method in brief: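 N-terminal 6-His-tagged HIV-1 NL4-3 IN expressed in E. coli BL21 DE3 pLysS, Ni2+ affinity purified (>95%), stored at -80 °C. The 32P-labeled blunt-end V1/V2 duplex mimicking the viral LTR was incubated with IN and increasing compound concentrations at 37 °C for 1 h, in triplicate. Products were resolved by denaturing PAGE and quantified by phosphorimager. 3'-processing was read as the 21mer to 19mer conversion.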

[4] = test system: Human immunodeficiency virus; assay: Antiviral activity against HIV LAI infected in human MT2 cells assessed as protection against virus-induced cytopathic effect; assay type: functional, organism-based; conditions: Human immunodeficiency virus 1, LAI
Method in brief: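 MT-2 cells were cultured in RPMI-1640 without antibiotics and infected with HIV LAI. EC50 is the concentration protecting 50% of cells from virus-induced cytopathic effect. Values are the mean of triplicate assays with SD.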

[5] = Inhibition of HIV NL4-3 recombinant histidine-tagged integrase strand transfer activity expressed in Escherichia coli BL21 (DE3); set-up: species or system Human immunodeficiency virus
[6] = Therapeutic index, ratio of CT50 for human MT2 cells to EC50 for HIV LAI; assay type: cell-based; conditions: read-out: TI

Row | pIC50 [3] | pEC50 [4] | pIC50 [5] | Compound | Activity [1] | CC50 [2] | selectivity ratio [6]
1 | 5.74 | < 4.27 | 5.86 | COC(=O)/C(O)=C/C(=O)c1ccc(NC(=O)/C=C/c2ccc(O)c(O)c2)cc1 | 12.4 µM | 39500 nM | –
2 | 5.55 | < 4.44 | 5.72 | COC(=O)/C(O)=C/C(=O)c1ccc(O)c(O)c1 | 36 µM | 182000 nM | –
3 | 5.64 | < 4.43 | 5.59 | O=C(/C=C/c1ccc(O)c(O)c1)Nc1ccccc1C(=O)/C=C(\O)C(=O)O | 23.3 µM | 53000 nM | –
4 | 6.33 | < 4.17 | 5.95 | O=C(O)/C(O)=C/C(=O)c1ccc(O)c(O)c1 | 67 µM | 178000 nM | –
5 | 6.12 | < 4.32 | 6.20 | COC(=O)/C(O)=C/C(=O)c1cc(NC(=O)/C=C/c2ccc(O)c(O)c2)cc(NC(=O)/C=C/c2ccc(O)c(O)c2)c1 | > 47.7 µM | > 47700 nM | –
6 | 6.41 | 7.22 | 6.68 | O=C(/C=C/c1cc(O)c(O)c(O)c1)OC(c1nnn[nH]1)C(OC(=O)/C=C/c1cc(O)c(O)c(O)c1)c1nnn[nH]1 (single isomer, unassigned) | 11.3 µM | 48900 nM | > 350
7 | 6.40 | < 4.77 | 6.46 | O=C(/C=C/c1ccc(O)c(O)c1)Nc1ccc(C(=O)/C=C(\O)C(=O)O)cc1 | 26.1 µM | 47200 nM | –
8 | 4.89 | 6.40 | 6.85 | O=C(O)C(=O)CC(=O)c1cccn1Cc1ccc(F)cc1 | > 69.3 µM | > 69300 nM | –
9 | 6.96 | < 4.47 | 6.44 | O=C(/C=C/c1ccc(O)c(O)c1)Nc1cccc(C(=O)/C=C(\O)C(=O)O)c1 | 20.4 µM | 52800 nM | –
10 | 6.85 | 6.07 | 6.92 | O=C(/C=C/c1ccc(O)c(O)c1)OCC(OC(=O)/C=C/c1ccc(O)c(O)c1)c1nnn[nH]1 (racemic) | > 42.5 µM | > 42500 nM | –
11 | 4.72 | 4.09 | 5.22 | O=C(/C=C/c1ccc(O)c(O)c1)O[C@@H](C(=O)O)[C@@H](O)C(=O)O [CAFTARIC ACID] | 49.6 µM | 325000 nM | –
12 | 3.87 | < 4.04 | 4.13 | O=C(O[C@@H](C(=O)O)[C@@H](OC(=O)c1cccn1Cc1ccc(F)cc1)C(=O)O)c1cccn1Cc1ccc(F)cc1 | 28.7 µM | 374000 nM | –
13 | 6.47 | 6.48 | 6.36 | O=C(/C=C/c1ccc(O)c(O)c1)O[C@@H](c1nnn[nH]1)[C@@H](OC(=O)/C=C/c1ccc(O)c(O)c1)c1nnn[nH]1 | 28.4 µM | 422000 nM | > 350
14 | 5.96 | < 4.44 | 6.09 | O=C(/C=C(\O)C(=O)O)/C=C/c1ccc(O)c(O)c1 | 32 µM | 80000 nM | –
15 | 6.92 | < 4.29 | 6.89 | O=C(/C=C/c1ccc(O)c(O)c1)Nc1cc(NC(=O)/C=C/c2ccc(O)c(O)c2)cc(C(=O)/C=C(\O)C(=O)O)c1 | > 50.7 µM | > 50700 nM | –
16 | 6.68 | 6.38 | 6.57 | NC(=O)[C@H](OC(=O)/C=C/c1ccc(O)c(O)c1)[C@@H](OC(=O)/C=C/c1ccc(O)c(O)c1)c1nnn[nH]1 | 5.7 µM | 31900 nM | > 350
17 | 5.39 | 3.96 | 5.90 | O=C(/C=C/c1ccc(O)c(O)c1)O[C@@H](C(=O)O)[C@@H](OC(=O)c1cccn1Cc1ccc(F)cc1)C(=O)O | 41.8 µM | 399000 nM | –
18 | 3.56 | < 3.77 | 4.33 | O=C(O[C@@H](C(=O)O)[C@@H](O)C(=O)O)c1cccn1Cc1ccc(F)cc1 | 60.8 µM | 792000 nM | –
19 | 6.66 | 6.09 | 6.57 | O=C(/C=C/c1ccc(O)c(O)c1)O[C@@H](C(=O)O)[C@@H](OC(=O)/C=C/c1ccc(O)c(O)c1)C(=O)O [CICHORIC ACID] | 41 µM | 124000 nM | –

From ChEMBL document CHEMBL1275394, “Design, synthesis, and biological evaluation of novel hybrid dicaffeoyltartaric/diketo acid and tetrazole-substituted L-chicoric acid analogue inhibitors of human immunodeficiency virus type 1 integrase” (J Med Chem, 2010)
